High-throughput results (PubChem BioAssay)
L major viab = Leishmania major promastigote growth inhibition, primary screen. Leishmania major promastigotes, resazurin fluorescence viability. inhibition, % at 10 µM. 9% of 200,000 active. AID 1063, 2008; in the data active = inhibition above about 50%;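 note: promastigotes grown with compound for 44 hours at 28 °C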
WT yeast gro inh = growth inhibition of WT strain, primary screen, mitochondrial fusion inhibitor project, WT and mutant strains, chemical genetic; mitochondrial fusion phenotypic screen; inhibition, % at 10 µM; 2.1% of 190,000 active; AID 1362, 2008; in the data active = inhibition above about 58%; tested in S. cerevisiae
PMI activator = activators of human PMI, primary screen, biochemical, fluorescence intensity, near-Km mannose 6-phosphate; Mannose-6-phosphate isomerase (Homo sapiens), P34949; purified human PMI, coupled resazurin fluorescence, 20 min; active compounds read high; 1 = vehicle control, 0 substrate-free wells; activation factor at 20 µM; 0.005% of 190,000 active; AID 1214, 2008;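 active = activation factor of 2 or more at 20 µM, relative to plate controls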
Target sequence (P34949 whole entry, looked up): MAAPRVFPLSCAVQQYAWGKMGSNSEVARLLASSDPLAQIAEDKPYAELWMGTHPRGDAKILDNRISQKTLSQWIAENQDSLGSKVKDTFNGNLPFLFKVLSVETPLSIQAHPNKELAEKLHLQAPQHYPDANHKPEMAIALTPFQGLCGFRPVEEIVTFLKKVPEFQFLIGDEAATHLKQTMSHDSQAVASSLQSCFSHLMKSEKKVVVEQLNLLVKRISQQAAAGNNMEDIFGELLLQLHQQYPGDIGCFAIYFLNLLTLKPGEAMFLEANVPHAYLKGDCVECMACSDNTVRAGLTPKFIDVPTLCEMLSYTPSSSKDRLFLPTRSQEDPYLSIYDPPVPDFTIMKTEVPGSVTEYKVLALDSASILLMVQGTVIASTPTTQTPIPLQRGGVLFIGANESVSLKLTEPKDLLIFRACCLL
PMI act hi M6P = human PMI activators, high substrate, primary screen, biochemical, fluorescence intensity, near-saturating mannose 6-phosphate | Mannose-6-phosphate isomerase (Homo sapiens), P34949 | activation factor at 20 µM | 0.34% of 190,000 active | coupled PMI enzyme assay, resazurin fluorescence, 20 min; active compounds read high; 1 = untreated enzyme, 0 = substrate-free blank;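 active = activation factor of 2 or more at 20 µM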
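Test system: human phosphomannose isomerase with PGI, G6PDH, diaphorase coupling enzymes / Doses: 20 µM compound, 1% DMSO / Times: enzyme reaction with compound 20 min at room temperature / Measured by: Diaphorase-driven resazurin-to-resorufin fluorescence, excitation 544, emission 590 nm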
Diaph act CS = compounds boosting diaphorase resazurin reduction – biochemical, uHTS, resorufin fluorescence, counter-screen for diaphorase-coupled primary assays, primary screen; Diaphorase/resazurin coupled assay, 16 min; active compounds read high; 1 = vehicle wells, 0 = NADH-free wells; activation factor at 20 µM; 0.005% of 190,000 active; AID 1229, 2008;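 active = diaphorase activity raised at least twofold by the compound at 20 µM; inactive = activation factor below 2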
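Test system: Clostridium kluyveri diaphorase, purified enzyme. Buffer or medium: 50 mM HEPES pH 7.4 buffer plus MgCl2 and Tween 20. Also added: 0.114 mM NADH and 0.1 mM resazurin, final amounts. Dosing: compound 20 µM once, DMSO 1%. Schedule: 16 min enzyme reaction, ambient temperature. Detection: fluorescence of resorufin, 544 nm excitation, 590 nm emission.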
* marks the source's active call; other numbers are inactive results; . = not tested or not shown. Rows were chosen to be rich in hits. Some 10% of all compounds tested hit in one or more screens of this group.

SMILES | L major viab | WT yeast gro inh | PMI activator | PMI act hi M6P | Diaph act CS
O=C(c1ccc(Cl)cc1)C1CCCN(Cc2ccc(Oc3ncccn3)cc2)C1 (stereo not drawn) | 86.2* | 10.5 | 0.8 | 0.9 | 0.8
O=C(COc1ccccc1)N/N=C/c1ccc(O[C@@H]2O[C@H](CO)[C@@H](O)[C@H](O)[C@H]2O)cc1 | 49.3 | -12.1 | 1 | 1.1 | 0.9
CN(c1ccccc1)c1nc(N2CCCC2)nc(-n2ccnc2)n1 | 95.0* | -0.8 | 0.9 | 0.9 | 0.9
CC(C)(CO)NCc1cccc(OCc2ccc(Cl)cc2)c1 | 31.1 | 12.3 | 1.1 | 1 | 1
Cn1c(Cl)c(/C=N/OC(=O)c2ccccc2Cl)c2ccccc21 | -9.6 | 23.6 | 1 | 1 | 1
O=c1c(-c2ccc(Br)cc2)coc2c(CN3CCOCC3)c(O)ccc12 | 99.5* | -4.2 | 0.9 | 1 | 1
c1ccc(OCCOCCN2CCOCC2)cc1 | 5.2 | -12.2 | 1 | 1.1 | 0.9
Fc1ccc(NC(=S)Nc2cc(Cl)ccc2Cl)cc1 | 6.2 | -36.6 | 1 | 0.9 | 1
CC1CCCCC12NC(=O)N(CC(=O)Nc1ccc(N3CCOCC3)cc1)C2=O (stereo not drawn) | 3.5 | 1.4 | 0.9 | 0.9 | 0.9
Cc1ccccc1N1C(=O)CC(N(O)c2ccccc2)C1=O (stereo not drawn) | -7.8 | 0.3 | 1.1 | 1.1 | 1
CCOc1cc(S(=O)(=O)NCc2ccncc2)ccc1Cl | 11.0 | 4.2 | 0.9 | 1 | 0.9
COC(=O)c1ccc(COc2ccccc2/C=C(\C#N)C(=O)Nc2ccccc2C)cc1 | -1.5 | 4.6 | 1 | 1 | 0.8
Cc1cc(C(=O)Nn2c(-c3ccc(Br)cc3)nc3ccccc3c2=O)ccc1[N+](=O)[O-] | 5.0 | 68.4* | 0.8 | 0.9 | 1
O=C(CSc1ncc(C(F)(F)F)cc1Cl)N1CCN(S(=O)(=O)c2ccc(Cl)cc2)CC1 | 90.4* | 28.4 | 0.8 | 0.8 | 0.7
CCOc1cc(CNC(C)C)c(Cl)cc1OCC(=O)NCCc1ccccc1 | 98.7* | -34.1 | 0.9 | 0.9 | 0.9
CCn1c(COc2ccc(C)cc2)nnc1SCC(=O)NNC(=O)c1ccc(OC)cc1 | 12.3 | 4.6 | 0.9 | 1 | 0.9
Cn1c(=O)c(=O)n(C)c2cc(S(=O)(=O)NCc3ccc(Cl)cc3)ccc21 | 99.6* | -18.4 | 1.1 | 1.1 | 1.1
CCOc1ccccc1NC(=O)CCC(=O)Nc1ccc2nc(N3CCN(C)CC3)cc(C)c2c1 | 74.0* | 19.1 | 1 | 1 | 1
CCCCCCC(=O)NC(Nc1ccc(S(N)(=O)=O)cc1)C(Cl)(Cl)Cl (stereo not drawn) | -2.1 | 4.9 | 0.8 | 0.9 | 0.8
O=C(OCCNc1nc(-c2ccccc2)nc2ccccc12)c1ccncc1 | 71.8* | 36.1 | 0.9 | 1 | 1
CCOC(=O)c1ccc2c(c1)n(CC)c(/C=C/N(C)c1ccccc1)[n+]2CC | 100.2* | 57.6 | 0.8 | 1 | 0.9
COc1ccc(NC(C)C(=O)N/N=C/c2ccc([N+](=O)[O-])s2)cc1 (stereo not drawn) | 100.3* | 11.1 | 0.9 | 0.7 | 0.8
CCN(CC)CCNc1ncnc2c1[nH]c1ccc(OC)cc12 | 25.2 | -1.2 | . | . | .
COc1ccc(OC)c(-n2nnnc2SCC(=O)NCc2ccc3c(c2)OCO3)c1 | 5.3 | 13.3 | 0.9 | 0.9 | 0.8
CC1(C)CC(NCc2ccccc2)CCO1 (stereo not drawn) | -8.7 | -8.7 | 1.1 | 1 | 0.9
SMILES | L major viab | WT yeast gro inh | PMI activator | PMI act hi M6P | Diaph act CS
S=C(NCCOCCOCCNC(=S)Nc1ccccc1)Nc1ccccc1 | 3.9 | 3.4 | 1 | 1.1 | 1
CCOC(=O)c1c(C)[nH]c(C(=O)N/N=C\c2ccccc2O)c1C | 99.9* | -25.6 | 1 | 1.2 | 0.8
Cc1c(O)c(S(=O)c2ccccc2)c(=O)n(-c2ccccc2)c1-c1ccccc1 (stereo not drawn) | -6.9 | -9.2 | 1.2 | 1 | 1
O=C(CN1CCCCC1)N=Nc1c(O)[nH]c2ccccc12 | 7.7 | 4.5 | 1 | 1 | 0.9
O=C(C1=C[C@@H](c2ccc(C(F)(F)F)cc2)C[C@@H](OCc2ccc(CO)cc2)O1)N1CCN(Cc2ccccc2)CC1 | 26.9 | 41.4 | 0.8 | 0.8 | 0.6
CCOC(=O)c1c(C)n(C)c2ccc(OCC(O)CN(CC)CC)cc12 (stereo not drawn) | 98.7* | 13.6 | 0.9 | 1.1 | 1
CC(C)NC(=O)C1CCN(C(=O)c2cc3sccc3n2Cc2ccc(F)cc2)CC1 | 13.3 | 0.5 | 0.9 | 0.9 | 0.9
COc1ccccc1N1CCN(c2ncc(C(=O)N3CCN(c4cccc(Cl)c4)CC3)c3ccccc23)CC1 | 61.9* | 58.9* | 1.1 | 1.1 | 0.9
Cc1c(C(=O)OCC(=O)Nc2ccc(C(N)=O)cc2)cccc1[N+](=O)[O-] | -11.5 | -15.7 | 1.1 | 1 | 1
COC1(C)CC2C(CC1OC(=O)c1cc([N+](=O)[O-])cc([N+](=O)[O-])c1)C2(C)C (stereo not drawn) | 100.3* | 75.7* | 0.8 | 0.9 | 1
Cc1ccc(NC(=O)CSc2nnc(Cc3cccn3C)n2-c2ccc(F)cc2)c(C)c1 | 61.6* | -5.6 | 1 | 1 | 0.8
Cc1cccc(C)c1NC(=O)CN(C)CC(=O)Nc1ccccc1Br | -1.9 | 66.0* | 1 | 1 | 0.9
CCCN1CCN(C(=S)NCc2ccc(Cl)cc2)CC1 | 81.0* | 20.7 | 1 | 1.1 | 1.1
COC(=O)c1cc(NC(=S)Nc2cc(Cl)cc(Cl)c2)cc(C(=O)OC)c1 | 7.2 | 76.9* | 1 | 1 | 0.9
Cc1ccc(C)c(NC(=O)c2ccc(S(=O)(=O)C(F)F)cc2)c1 | -1.4 | -0.1 | 1 | 1 | 0.9
CCN1CCN(CCCNC(=O)c2cc3cc4ccc(OC)cc4nc3o2)CC1 | 100.2* | 8.2 | 1.1 | 1.1 | 1.1
COCC(=O)Nc1ccccc1C#N | -0.5 | 17.3 | 0.9 | 0.9 | 0.9
CCCC(c1nnnn1CC(=O)OCC)N(Cc1cc2ccc(C)cc2[nH]c1=O)C1CCCC1 (stereo not drawn) | 10.9 | 1.6 | 1 | 1.1 | 0.8
O=[N+]([O-])c1cc(CN2CCCC2)c2cccnc2c1O | 11.4 | -8.6 | 0.9 | 0.6 | 0.8
O=C(Cc1nc2ccccc2[nH]1)c1ccc(Br)cc1 | 96.3* | 9.2 | 1.2 | 1 | 1
O=C(Nc1nc2ccccc2s1)C1CCCN1S(=O)(=O)c1ccc(Cl)cc1 (stereo not drawn) | 99.3* | . | 0.7 | 0.7 | 0.7
O=C(NNS(=O)(=O)c1ccc(F)cc1)C1CC(c2cccnc2)=NO1 (stereo not drawn) | -4.4 | -5.9 | 0.9 | 0.9 | 1
Cc1cccc2cc(C#N)c(SCCN3CCCCC3)nc12 | 99.8* | . | . | . | .
CC(=O)NC(c1ccccc1)c1c(O)ccc2ccccc12 (stereo not drawn) | 37.3 | -2.9 | . | . | .
CCOc1ccc(Cc2noc3c2C(=O)CC(C)(C)C3)cc1OCC | 1.9 | 10.5 | 1 | 1 | 0.9
O=C(O)CC(=O)Nc1cc(Cl)ccc1O | 0.6 | -8.9 | 1 | 1 | 0.9
